Reference: the EternaBench riboswitch data

Test system: MS2 coat protein
Assay: apparent Kd, MS2 coat protein; higher = weaker binding; RNA-MaP array; FMN 200 µM where present
Summary of the method: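 The apparent Kd comes from binding curves fitted cluster by cluster, filtered, and summarised as a median. Those curves followed SNAP-549-labelled MS2 coat protein from 0.7 or 1.5 nM, doubling to 3 µM, on Illumina sequencing-chip clusters where stalled E. coli RNA polymerase had transcribed the designs, without and then with constant ligand. The buffer was 100 mM Tris-HCl pH 7.5, 80 mM KCl, 4 mM MgCl2, BSA, DTT, yeast tRNA and Tween-20, and green signal was normalised to red-channel RNA signal and control-cluster median Fmax.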

[1] = designed as: OFF switch for flavin mononucleotide, no ligand
[2] = ligand present: flavin mononucleotide, designed as: OFF switch for flavin mononucleotide
[3] = designed as: ON switch for flavin mononucleotide, no ligand
[4] = ligand present: flavin mononucleotide, designed as: ON switch for flavin mononucleotide

Sequence | apparent Kd [1] [nM] | apparent Kd [2] [nM] | apparent Kd [3] [nM] | apparent Kd [4] [nM]
AAUUAACAUGAGGAUCACCCAUGUGAGGAUAUGGUAUUAUUUGGACAGUUAUGAUCUACCAGAAGGCACAUAUA | 39 | 65.1 | – | –
AAUUAAUUAAUUAAGUACAUGAGGAUCACCCAUGUAAGUGAUCAGGAUAUCAGCUCGAUUAGAGCUGAGAAGGGAUCCAUGUAC | – | – | 531 | 303
AAUUAAUUGUAGAAGGUACUUAAUUAUGUUAUGUAAGGAUAUACGUAAUUAUUACGUCUUGUAUGACAUGAGGAUCACCCAUGU | – | – | 12.9 | 11
AAUUAUUAUUGAGGAUAUCGUAUUGAAACAAUACGAGAAGGCGGAAUAAACAUGAGGAUCACCCAUGUGAGCCUGAUGCUUGUG | 17 | 18.7 | – | –
AAUUAUUAUUGAGGAUAUCGUAUUGAAACAAUAUGAGAAGGCGGGAUAAACAUGAGGAUCACCCAUGUGAGCCUGAUGCUUGUG | 16.3 | 15.6 | – | –
AAUUCACAUGAGGAUCACCCAUGUCAGGAUAUGGUUUCACGUUUUUCUUUUCUUGAUUCCAGAAGGGACAGCUA | 65.6 | 82 | – | –
AAUUCACAUGAGGAUCACCCAUGUCAGGAUAUGGUUUCACUUUUUUCUUUUCUUGAUUCCAGAAGGGACAGCUA | 77.3 | 68.5 | – | –
AAUUCACAUGAGGAUCACCCAUGUGAGGAUAUGGAUUCGCUGGCCGUAGCCAGUGGAUCCAGAAGGCGCAUGAU | 29.2 | 35.6 | – | –
AAUUGAAACGUAGGAUAUCGCUAUAAAUUAAUUCGAGAAGGACGUACAUGAGGAUCACCCAUGUUAAAUGGUGUAGUUUAGUUG | 108 | 270 | – | –
AAUUGACACGUAGGAUAUCGAACUAUAUUAACACGAGAAGGACGUACAUGAGGAUCACCCAUGUUUAAUGGAGUAGAUAAGUUG | 144 | 283 | – | –
AAUUGACACGUAGGAUAUCGAACUAUUUUAACACGAGAAGGACGUACAUGAGGAUCACCCAUGUUUAAUGGUGUAGAUAAGUUG | 70.9 | 188 | – | –
AAUUUAAUACAUGAGGAUCACCCAUGUAAAUUAAUUAAGAUCUAGGAUAUCAGCUCGAAUAGAGCUGAGAAGGAGAUCACAUGU | – | – | 17.4 | 15.1
AAUUUACAGCUAGGAUAUACAUGAGGAUCACCCAUGUAAUGAUCGGAUCUUAUGAUCGUAUCCGUGUAGAAGGAGCAAAUAAGA | 8.12 | 8.8 | – | –
AAUUUACAGGGAGGAUAUACAUGAGGAUCACCCAUGUAAUCAUAUGAUAUUUUUUUUGUAUGAGUGUAGAAGGCCCAAAUAACA | 9.27 | 11.4 | – | –
AAUUUACAUGAGGAUCACCCAUGUGAGGAUAUGAUACUAUGUACUUCGGUACAUAGUAUCAGAAGGCAUGUGAA | 128 | 97.7 | – | –
ACAAAUGGAGGAUAUACAUGAGGAUCACCCAUGUAUAUCCUACAUAUGUGAUCUUUAUGUAGAAGGCCAUUUGA | 12.2 | 11.5 | – | –
ACAAAUGGAGGAUAUACAUGAGGAUCACCCAUGUUUAUCCUACAUGUGUGAUAAUAAUGUAGAAGGCCAUUUGA | 19.7 | 13.2 | – | –
ACAAGUUUGUAGAAGGACGACUAAUUUGUAUUCGUAGGAUAUACUAUUUACAUGAGGAUCACCCAUGUUUUUAUGGAACAAUGU | 11.9 | 16.2 | – | –
ACAAUACAUGAGGAUCACCCAUGUUAGGAUAUACGCAUGCAUGCAUGCAUGCAUGCAAGUAGAAGGAACCAUGC | 28.6 | 26.8 | – | –
ACACGUGUGUCAGGAUAUCACACUAAUUGGACUAACUAUAUGAAAGCACAUGAGGAUCACCCAUGUGAGAAGGGACGCCACCUG | 12 | 9.97 | – | –
ACAUACUAUCGAGGAUAUCGGUAAGAAAAGUUACGAGAAGGCGAUUAUAAAUUUAUAUUAUUAUACAUGAGGAUCACCCAUGUA | – | – | 20.9 | 21.3
ACAUACUCUCGAGGAUAUCGUAUAAUUAUUAAACGAGAAGGCGAUUGUUUAUUUCUAAUACACGACAUGAGGAUCACCCAUGUA | – | – | 27.1 | 25.4
ACAUAGUUAGGAUAUGCUGCUCGUCACUUGCGUGAUGAGUAGCAGAAGGAACAUGAGGAUCACCCAUGUAAAGA | 29.9 | 29.5 | – | –
ACAUCGACAGGAUAUACGUGAGUGGAAAAAGUAUGUCCACUACAUGAGGAUCACCCAUGUAGAAGGGUCGAUGA | 16.2 | 15 | – | –
ACAUCGUGAGACAUGAGGAUCACCCAUGUGUGAUAGUGGGCACAGGAUAUCCAAAUUUGGAAUUUGGAGAAGGGUGAUCGUUAA | – | – | 72.1 | 68.6
ACAUCGUGAGACAUGAGGAUCACCCAUGUGUGAUAGUGGGCACAGGAUAUCCAGACUUGGAAUCUGGAGAAGGGUGAUCGUUAA | – | – | 86.7 | 129
ACAUCUAGAGGAUAUACAUGAGUGAUACACGUAUUUCCACUACAUGAGGAUCACCCAUGUAGAAGGCUAGAUGA | 50 | 16.9 | – | –
ACAUGACAUGAGGAUCACCCAUGUGAGGAUAUGCGAAAAAAAAAAAAAAAAAAAAAAAGCAGAAGGCACAAAAA | 180 | 280 | – | –
